This is an account of results in paper PMC3714013 (Chemistry & biology, 2013).

Where two headings read alike, the source gives them in different places. Positions of bridges follow the written chain, without caps; N, C: chain ends. No end group written: not given here.

Assay [1] has as its system Adult male Wistar rats. In words: AgRP-induced weight gain in free-feeding rats, ICV injection. The class given is in vivo, rat. The method in brief: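 Adult male Wistar rats, housed individually on a 12-12h light:dark cycle with chow. Third-ventricle cannula implanted under isoflurane, recovery ≥7 days, placement verified by a plasma glucose rise after ICV 5-thio-D-glucose. ICV pre-treatment with vehicle or test peptide, then 1 h later AgRP (0.01 nmol) or vehicle; n=8–10/group. Body weight gain followed over 5 days.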

For assay [2], the target named is T1, MC1R (Homo sapiens, UniProt Q01726). Particulars: cited from earlier work.
Assay [3] has as its target T1, MC1R. Put plainly: Competitive. The class given is binding. The method in brief: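 Intact HEK 293T cells were transiently transfected with a human MC1R construct (calcium phosphate), harvested after 20 h and plated at 10,000–70,000 cells/well in binding buffer. Eu-NDP-MSH ([…]) plus 3-fold dilutions of test peptide (9.0×10−6M to 4.6×10−10M) were incubated for 2 h at 37°C. Read-out was time-resolved fluorescence. Tracer Kd came from saturation binding. Three independent experiments, in duplicate.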

The target of assay [4] is human MC4R (Homo sapiens, UniProt P32245). In words: Competitive. The class given is binding. The method in brief:
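Intact HEK293T cells transiently transfected (calcium phosphate) with human MC4R, harvested 20 h later, in L*R binding buffer at 10,000–70,000 cells/well. […] Washed, DELFIA enhancement, time-resolved fluorescence. Three independent experiments in duplicate.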

Assay [5] has as its system Melan-a cells (MC1R activation). The settings on record: ref Candille et al., 2007; cited from earlier work.
The target of assay [6] is T1, MC1R. Particulars: read-out: MC1R Ki; ref Kiefer et al., 1998; cited from earlier work.

T1 sequence (Q01726 whole entry): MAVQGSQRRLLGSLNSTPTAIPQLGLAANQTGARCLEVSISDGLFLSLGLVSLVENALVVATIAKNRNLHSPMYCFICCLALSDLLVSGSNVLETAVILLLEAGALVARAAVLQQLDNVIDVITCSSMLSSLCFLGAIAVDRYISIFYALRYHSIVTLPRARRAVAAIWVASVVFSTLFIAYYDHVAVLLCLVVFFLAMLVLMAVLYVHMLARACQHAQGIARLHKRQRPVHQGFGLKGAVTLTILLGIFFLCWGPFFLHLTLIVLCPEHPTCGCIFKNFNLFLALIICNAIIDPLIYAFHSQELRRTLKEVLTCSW
Chain of human MC4R (P32245 whole entry): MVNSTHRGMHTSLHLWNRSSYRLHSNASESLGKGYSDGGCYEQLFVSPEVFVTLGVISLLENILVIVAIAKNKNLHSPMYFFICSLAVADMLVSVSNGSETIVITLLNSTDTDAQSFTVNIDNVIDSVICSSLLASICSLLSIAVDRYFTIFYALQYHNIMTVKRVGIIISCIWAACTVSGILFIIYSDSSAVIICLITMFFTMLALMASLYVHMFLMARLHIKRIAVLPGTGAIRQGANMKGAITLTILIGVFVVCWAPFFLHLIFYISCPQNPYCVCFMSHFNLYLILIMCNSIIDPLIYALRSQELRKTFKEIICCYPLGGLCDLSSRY

Take “Agouti-related protein (SPRRCVRLHESCLGQQVPCCDPCATCYCRFFNAFCYCRKLGTATNLCSRT; UniProt P56473 82-131, looked up) [AgRP]”: in assay [1] (ICV 0.01 nmol (submaximal dose)), the “effect on body weight (energy balance response)” value is reported as “increased weight gain”. The “effect on food intake in the first 24 hours” value in assay [1] (ICV 0.01 nmol, data not shown) is “no detectable effect on food intake”.

As to Asip (from UniProt P42127), in assay [2], the inhibition constant (Ki) was 2.6 nM.

For the molecule “GIINTLQKYYCRVRGGRSAVLSSLPKEEQIGKSSTRGRKCSRRKK-NH2 (disulfide 11-40) [CysT-V]”, the inhibition constant (Ki) stood at 243 nM in assay [3] and 206 nM in assay [4].

“GIINTLQKYYSRVRGGRSAV-NH2 [N-term Truncate]” came in with an inhibition constant Ki in assay [3] of more than 5000 nM.

Regarding “GIINTLQKYYSRVRGGRSAVLSSLPKEEQIGKSSTRGRKSSRRKK-NH2 [Cys->Ser]”, the values for the Ki in assay [3] and in assay [4] were 297 nM and 436 nM, respectively.

For canine β-defensin 103 [CBD103], in assay [5], the “effect on cAMP levels in Melan-a cells” value is “neither CBD103 ([Candille et al., 2007]) nor HBD3 (Figure S1A) stimulate or reduce cAMP levels”.

B1: RFF→AFF mutation in Asip: Asip mutant with RFF motif changed to AFF, literature value (protein)
chain: HLALEETLGDDRSLRSNSSMNSLDFSSVSIVALNKKSKKISRKEAEKRKRSSKKKASMKKVARPPPPSPCVATRDSCKPPAPACCDPCASCQCAFFGSACTCRVLNPNC
Turning to B1, the inhibition constant (Ki) in assay [6] is more than 1900 nM.
